Active and inactive are the calls of the source. The calls are words filed in the database; no cut-off is given here.
Key:
[1] = system: NCI-H1975; assay: Induction of apoptosis in human NCI-H1975 at 0.25 uM by acridine orange staining-based fluorescence assay; format: functional, cell-based
Outline: (§1)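 H1975 cells stained with acridine orange after treatment, alongside an untreated control group. Cell and chromatin morphology assessed by fluorescence imaging.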

[2] = system: NCI-H1975; assay: Induction of apoptosis in human NCI-H1975 assessed as induction of cell structure destruction at 0.25 uM by H33342 staining-based inverted fluorescence microscopic analysis; format: functional
Outline: (§2)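 H1975 cells stained with Hoechst 33342 after treatment, alongside an untreated control. Nuclear blue fluorescence, dye uptake, chromatin condensation and cell structure viewed under an inverted fluorescence microscope.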

[3] = system: A549; assay: Cell cycle arrest in human A549 cells assessed as accumulation of cells at G0/G1 phase at 0.72 uM after 24 hrs by propidium iodide staining-based flow cytometric analysis (reference value: 65.22%); format: functional
Outline: (§3)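 A549 cells seeded at 1×10^5 per well, grown 24 h, then treated 24 h with vehicle (0.1% DMSO) or compound at several concentrations. Cells fixed in ice-cold 70% ethanol at 4 °C for 12 h, washed in PBS, treated with 1 mg/mL RNase for 30 min at 37 °C, stained with propidium iodide 30 min in the dark. DNA content measured by flow cytometry.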

[4] = system: A549; assay: Cell cycle arrest in human A549 cells assessed as accumulation of cells at G0/G1 phase at 1.80 uM after 24 hrs by propidium iodide staining-based flow cytometric analysis (reference value: 65.22%); format: functional; outline: as §3
[5] = system: NCI-H1975; assay: Induction of apoptosis in human NCI-H1975 assessed as induction of chromatin shrinkage at 0.25 uM by H33342 staining-based inverted fluorescence microscopic analysis; format: functional, cell-based; outline: as §2
[6] = system: A549; assay: Cell cycle arrest in human A549 cells assessed as accumulation of cells at S phase at 0.72 uM after 24 hrs by propidium iodide staining-based flow cytometric analysis (reference value: 32.13%); format: functional; outline: as §3
[7] = system: A549; assay: Cell cycle arrest in human A549 cells assessed as accumulation of cells at G2/M phase at 1.80 uM after 24 hrs by propidium iodide staining-based flow cytometric analysis (reference value: 2.65%); format: functional; outline: as §3
[8] = system: A549; assay: Antiproliferative activity against human A549 cells after 72 hrs by MTT assay; format: functional, cell-based; conditions: A549, 72 h
Outline: (§4)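 MTT assay; cells grown as monolayers in DMEM or RPMI1640 with 10% FBS at 37 °C, 5% CO2 for 24 h, then compound added for 72 h. MTT at 5 μg/mL for 4 h at 37 °C, formazan dissolved in DMSO, absorbance read at 492 nm with 630 nm reference. Each compound tested three times per line; IC50 from averaged determinations.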

[9] = system: A549; assay: Cell cycle arrest in human A549 cells assessed as accumulation of cells at S phase at 1.80 uM after 24 hrs by propidium iodide staining-based flow cytometric analysis (reference value: 32.13%); format: functional; outline: as §3
[10] = molecular target: Epidermal growth factor receptor (Homo sapiens, UniProt P00533); assay: Inhibition of wild-type EGFR (unknown origin) using substrate-biotin by ELISA-based mobility shift assay
Chain of Epidermal growth factor receptor (Homo sapiens, UniProt P00533) (P00533 whole entry): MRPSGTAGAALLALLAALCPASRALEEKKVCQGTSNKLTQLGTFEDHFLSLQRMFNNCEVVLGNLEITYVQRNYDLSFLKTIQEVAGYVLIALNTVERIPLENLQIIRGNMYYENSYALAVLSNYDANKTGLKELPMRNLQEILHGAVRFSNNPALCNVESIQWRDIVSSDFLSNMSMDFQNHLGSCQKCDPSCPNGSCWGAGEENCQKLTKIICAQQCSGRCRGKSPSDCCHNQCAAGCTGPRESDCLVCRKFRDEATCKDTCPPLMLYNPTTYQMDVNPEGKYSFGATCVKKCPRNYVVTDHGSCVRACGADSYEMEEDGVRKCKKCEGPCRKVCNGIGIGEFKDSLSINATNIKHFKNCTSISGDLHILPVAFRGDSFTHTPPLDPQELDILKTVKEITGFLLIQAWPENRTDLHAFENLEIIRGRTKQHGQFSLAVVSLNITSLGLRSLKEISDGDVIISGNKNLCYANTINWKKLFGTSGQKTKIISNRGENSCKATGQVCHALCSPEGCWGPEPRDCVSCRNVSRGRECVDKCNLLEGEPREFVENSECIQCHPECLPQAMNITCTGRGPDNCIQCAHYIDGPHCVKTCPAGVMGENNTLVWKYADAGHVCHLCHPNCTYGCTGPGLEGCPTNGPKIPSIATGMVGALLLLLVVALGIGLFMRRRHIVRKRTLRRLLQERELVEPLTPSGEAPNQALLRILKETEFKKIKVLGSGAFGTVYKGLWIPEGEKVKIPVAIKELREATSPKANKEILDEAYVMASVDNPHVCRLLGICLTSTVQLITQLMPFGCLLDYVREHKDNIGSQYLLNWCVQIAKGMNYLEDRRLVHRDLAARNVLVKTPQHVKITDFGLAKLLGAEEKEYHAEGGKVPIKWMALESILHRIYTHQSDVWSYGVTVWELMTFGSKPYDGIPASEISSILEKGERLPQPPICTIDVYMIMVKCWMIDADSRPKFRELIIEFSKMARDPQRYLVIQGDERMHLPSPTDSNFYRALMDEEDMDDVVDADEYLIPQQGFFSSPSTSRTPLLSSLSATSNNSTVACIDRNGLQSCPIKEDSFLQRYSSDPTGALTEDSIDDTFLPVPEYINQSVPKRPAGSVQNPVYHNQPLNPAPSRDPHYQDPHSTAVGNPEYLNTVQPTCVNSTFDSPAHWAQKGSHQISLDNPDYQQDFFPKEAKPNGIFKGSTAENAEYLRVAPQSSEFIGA

[11] = system: A549; assay: Cell cycle arrest in human A549 cells assessed as accumulation at G2/M phase after 24 hrs by propidium iodide staining-based flow cytometric analysis; format: functional; outline: as §3
[12] = molecular target: Epidermal growth factor receptor (Homo sapiens, UniProt P00533, L858R/T790M); assay: Inhibition of EGFR T790M/L858R double mutant (unknown origin) using substrate-biotin by ELISA-based mobility shift assay
Chain of Epidermal growth factor receptor (Homo sapiens, UniProt P00533, L858R/T790M) (P00533 25-1210 T790M/L858R limits assumed): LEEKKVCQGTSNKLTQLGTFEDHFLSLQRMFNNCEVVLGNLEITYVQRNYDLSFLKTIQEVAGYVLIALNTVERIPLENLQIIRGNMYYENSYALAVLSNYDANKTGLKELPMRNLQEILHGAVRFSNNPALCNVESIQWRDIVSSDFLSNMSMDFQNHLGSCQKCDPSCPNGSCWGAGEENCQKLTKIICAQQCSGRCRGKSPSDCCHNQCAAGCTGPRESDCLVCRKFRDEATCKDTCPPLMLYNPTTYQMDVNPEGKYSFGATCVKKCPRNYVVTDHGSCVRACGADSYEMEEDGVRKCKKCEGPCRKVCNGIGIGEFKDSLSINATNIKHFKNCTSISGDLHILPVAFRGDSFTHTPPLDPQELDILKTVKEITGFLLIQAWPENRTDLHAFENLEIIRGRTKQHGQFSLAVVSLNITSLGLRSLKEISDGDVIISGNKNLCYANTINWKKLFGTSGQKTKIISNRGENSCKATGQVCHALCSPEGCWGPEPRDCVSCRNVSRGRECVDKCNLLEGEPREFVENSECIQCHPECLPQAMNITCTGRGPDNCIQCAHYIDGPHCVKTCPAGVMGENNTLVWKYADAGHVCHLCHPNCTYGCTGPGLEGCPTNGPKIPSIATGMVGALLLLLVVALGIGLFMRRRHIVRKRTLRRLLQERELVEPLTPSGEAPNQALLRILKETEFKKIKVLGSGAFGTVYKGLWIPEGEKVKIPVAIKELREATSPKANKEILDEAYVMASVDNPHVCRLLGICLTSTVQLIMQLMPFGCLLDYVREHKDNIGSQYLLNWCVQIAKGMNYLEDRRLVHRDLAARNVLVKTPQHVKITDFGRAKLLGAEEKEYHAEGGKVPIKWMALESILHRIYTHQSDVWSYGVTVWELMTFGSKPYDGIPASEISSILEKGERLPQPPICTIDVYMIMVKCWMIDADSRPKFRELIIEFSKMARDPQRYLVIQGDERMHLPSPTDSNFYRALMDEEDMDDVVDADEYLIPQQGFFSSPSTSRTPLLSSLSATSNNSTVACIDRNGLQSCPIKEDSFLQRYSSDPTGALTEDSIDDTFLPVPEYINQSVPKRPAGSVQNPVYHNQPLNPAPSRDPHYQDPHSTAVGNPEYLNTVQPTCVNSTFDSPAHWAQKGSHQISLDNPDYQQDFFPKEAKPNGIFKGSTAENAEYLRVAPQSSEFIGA

[13] = system: NCI-H1975; assay: Induction of apoptosis in human NCI-H1975 assessed as induction of membrane damage at 0.25 uM by H33342 staining-based inverted fluorescence microscopic analysis; format: functional, cell-based; outline: as §2
[14] = system: NCI-H1975; assay: Antiproliferative activity against human NCI-H1975 cells after 72 hrs by MTT assay; format: functional, cell-based; conditions: NCI-H1975, 72 h; outline: as §4
[15] = organism: Homo sapiens; assay: Selectivity ratio of IC50 for wild-type EGFR (unknown origin) to IC50 for EGFR T790M/L858R double mutant (unknown origin)
[16] = system: NCI-H1975; assay: Induction of apoptosis in human NCI-H1975 assessed as induction of chromatin shrinkage at 0.25 uM by acridine orange staining-based fluorescence assay; format: functional, cell-based; outline: as §1
[17] = system: A549; assay: Cell cycle arrest in human A549 cells assessed as accumulation of cells at G0/G1 phase at 0.36 uM after 24 hrs by propidium iodide staining-based flow cytometric analysis (reference value: 65.22%); format: functional; outline: as §3
[18] = system: HepG2; assay: Antiproliferative activity against human HepG2 cells after 72 hrs by MTT assay; format: functional, cell-based; conditions: HepG2, 72 h
Outline: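 MTT assay; cells grown as monolayers in DMEM or RPMI1640 with 10% FBS at 37 °C, 5% CO2 for 24 h, then compound added for 72 h. Each compound tested three times per line; IC50 from averaged determinations.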

[19] = system: NCI-H1975; assay: Induction of apoptosis in human NCI-H1975 assessed as formation of cells with sharp edge at 0.25 uM by acridine orange staining-based fluorescence assay; format: functional, cell-based; outline: as §1
[20] = system: A549; assay: Cell cycle arrest in human A549 cells assessed as accumulation of cells at S phase at 0.36 uM after 24 hrs by propidium iodide staining-based flow cytometric analysis (reference value: 32.13%); format: functional; outline: as §3
[21] = system: A549; assay: Cell cycle arrest in human A549 cells assessed as accumulation of cells at G2/M phase at 0.36 uM after 24 hrs by propidium iodide staining-based flow cytometric analysis (reference value: 2.65%); format: functional; outline: as §3
[22] = system: A549; assay: Cell cycle arrest in human A549 cells assessed as accumulation of cells at G2/M phase at 0.72 uM after 24 hrs by propidium iodide staining-based flow cytometric analysis (reference value: 2.65%); format: functional; outline: as §3

IC50 [8]: 329 nM
IC50 [10]: 1530 nM
IC50 [12]: 8 nM
IC50 [14]: 254 nM
Ratio IC50 [15]: 191
IC50 [18]: 365 nM
SMILES: CCC/C=C\C(=O)Nc1cc(Nc2nc(C)cc(-c3cn(C)c4ccccc34)n2)c(OC)cc1N(C)CCN(C)C
Activity [1]: Active
Activity [2]: Active
Activity [3]: 44.91%
Activity [4]: 39.55%
Activity [5]: Active
Activity [6]: 39.81%
Activity [7]: 22.24%
Activity [9]: 38.24%
Activity [11]: Dose-dependent effect
Activity [13]: Active
Activity [16]: Active
Activity [17]: 56.78%
Activity [19]: Active
Activity [20]: 37.15%
Activity [21]: 6.07%
Activity [22]: 15.28%
